Converted amounts (≈) assume the structure as drawn. Where two headings read alike, the source gives them in different places. Ends that are not written are not given here.
Key:
[1] = tested on: P. aeruginosa 152; type: cell-based, Pseudomonas aeruginosa
[2] = tested on: E. coli E423–17; type: cell-based, Escherichia coli
[3] = tested on: S. aureus USA300; assay: microbe, parasite or virus in culture; type: cell-based, Staphylococcus aureus; conditions: for MIC: Staphylococcus aureus
[4] = Effect of MHB dilution on antimicrobial activity of a panel of antibiotics; type: cell-based; conditions: MHB from 100% to 12.5% (Figure S2)
[5] = tested on: preformed biofilms of S. aureus USA300 LAC; assay: Disruption of preformed biofilms; type: cell-based, Staphylococcus aureus; conditions: 100% MHB, 24 h treatment, XTT
How it was run: (§1)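 Biofilms grown from an exponential-phase culture (OD600 ~0.4) for 24 h at 37°C in TSB, then washed with PBS to remove planktonic cells. Treated with peptide in MHB (different strengths) for 24 h at 37°C. Live cells measured with XTT in TSB (2 h, 37°C, A450), blanked on medium with XTT. Results given as % of water-treated biofilm, mean ± SD, one-way ANOVA.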

[6] = tested on: preformed biofilms of E. coli E423–17; assay: Disruption of preformed biofilms; type: cell-based, Escherichia coli
How it was run: as §1

[7] = tested on: A. baumannii B28–16; type: cell-based, Acinetobacter baumannii
[8] = tested on: S. aureus USA300 membrane; assay: Membrane depolarization; type: cell-based, Staphylococcus aureus; conditions: peptide up to 2× MIC; Triton X-100 0.1% (Figure 5C)
How it was run: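 Exponential-phase MRSA USA300 grown in TSB, washed, and resuspended in 2 volumes of PBS with 25 mM glucose. Energised for 15 min at 37°C, then given 500 nM (final) DiBAC4(3). Baseline fluorescence (ex 485/em 520 nm) read for 20 min; peptide then added and reading continued for 40 min. Triton X-100 (0.1%) was the positive control.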

[9] = tested on: E. coli membrane; assay: Membrane permeabilization; type: cell-based, Escherichia coli; conditions: Figure S4A
[10] = tested on: S. aureus USA300 LAC; type: cell-based, Staphylococcus aureus; conditions: 17 passages at sub-MIC, MHB
[11] = tested on: human skin HaCaT cells
[12] = MRSA|USA300, pH 6.3, read-out: Antimicrobial activity (MIC), MRSA in MHB, pH 6.3
[13] = MRSA|USA300, pH 7.2, read-out: Antimicrobial activity (MIC), MRSA in MHB, pH 7.2
[14] = MRSA|USA300, read-out: Antimicrobial activity (MIC), MRSA in MHB, 10% human serum
[15] = MRSA|USA300, read-out: Antimicrobial activity (MIC), MRSA in MHB, NaCl (150 mM)

In the case of KRIWQRIK-NH2 [W539], the “Activity (MIC), P. aeruginosa” value [1] is reported as >32 µM.
For KRIVQRIK-NH2 [W538], the “Activity (MIC), screen of LL-37 fragments” value (“Activity (MIC), screen” for short) ([2]; E423–17) was 8 µM and the “Activity (MIC), P. aeruginosa” value [1] was >32 µM.
For “KEKIGKEFKR-NH2 (C-terminus assumed) [KE-10]”, the “Antimicrobial activity (MIC) in cell culturing media” value ([3]; USA300) was > 64 µM.
In the case of CC(=O)NC[C@H]1CN(c2ccc(N3CCOCC3)c(F)c2)C(=O)O1 [Linezolid], the MIC [3, 12] is reported as 8 µM (≈ 2.7 µg/mL), the MIC [3, 13] is reported as 8 µM (≈ 2.7 µg/mL) and the MIC [3, 14] is reported as 8 µM (≈ 2.7 µg/mL). The “Change in MIC with the dilution of MHB” value [4] was “essentially no changes in antibacterial activity”.
In the case of C/C(=C\C(=O)OCCCCCCCCC(=O)O)C[C@@H]1OC[C@H](C[C@@H]2O[C@H]2[C@@H](C)[C@H](C)O)[C@@H](O)[C@H]1O [Muporicin], the “Antimicrobial activity (MIC)” value ([3]; MRSA in MHB, 10% human serum) is reported as 4 µM, the “Antimicrobial activity (MIC)” value ([3]; MRSA in MHB, 20% human serum) is reported as 4 µM and the “Antimicrobial activity (MIC)” value ([3]; MRSA in MHB, NaCl (150 mM)) is reported as 1 µM. For the same compound, the “Antimicrobial activity (MIC)” value ([3]; MRSA in MHB, pH 6.3) was 0.5 µM, the “Antimicrobial activity (MIC)” value ([3]; MRSA in MHB, pH 7.2) was 1 µM and the “Change in MIC with the dilution of MHB” value [4] was “essentially no changes in antibacterial activity”.
In the case of KRWWQRWK-NH2 [W541], the “Activity (MIC), E. coli” value ([2]; E423–17) is reported as 8 µM and the “Activity (MIC), P. aeruginosa” value [1] is reported as >32 µM.
For CC[C@H](C)[C@H](NC(=O)[C@H](CCCCN)NC(=O)[C@H](CCC(=O)O)NC(=O)[C@H](CCCCN)NC(=O)[C@H](CO)NC(=O)[C@H](CCCCN)NC(=O)[C@H](CCCNC(=N)N)NC(=O)[C@H](Cc1ccccc1)NC(=O)[C@H](Cc1ccccc1)NC(=O)[C@H](CC(=O)O)NC(=O)CNC(=O)[C@H](CC(C)C)NC(=O)[C@@H](N)CC(C)C)C(=O)NCC(=O)N[C@@H](CCCCN)C(=O)N[C@@H](CCC(=O)O)C(=O)N[C@@H](Cc1ccccc1)C(=O)N[C@@H](CCCCN)C(=O)N[C@@H](CCCNC(=N)N)C(=O)N[C@H](C(=O)N[C@H](C(=O)N[C@@H](CCC(N)=O)C(=O)N[C@@H](CCCNC(=N)N)C(=O)N[C@H](C(=O)N[C@@H](CCCCN)C(=O)N[C@@H](CC(=O)O)C(=O)N[C@@H](Cc1ccccc1)C(=O)N[C@@H](CC(C)C)C(=O)N[C@@H](CCCNC(=N)N)C(=O)N[C@@H](CC(N)=O)C(=O)N[C@@H](CC(C)C)C(=O)N[C@H](C(=O)N1CCC[C@H]1C(=O)N[C@@H](CCCNC(=N)N)C(=O)N[C@H](C(=O)N[C@@H](CCC(=O)O)C(=O)N[C@@H](CO)C(=O)O)[C@@H](C)O)C(C)C)[C@@H](C)CC)C(C)C)[C@@H](C)CC [LL-37], the “Activity (MIC), screen” value ([3]; 12.5% MHB (Figure 3)) was “became active”, the “Activity (MIC), screen” value ([3]; 100% MHB (Figure 3)) was “did not display any activity” and the “Antimicrobial activity (MIC) in cell culturing media” value ([3]; RPMI and DMEM media (Table S2)) was “remained active”. The “Activity (MIC), screen” value ([2]; 100% MHB, rich media (Figure 3)) was “active”, the “Antimicrobial activity (MIC) in cell culturing media” value ([2]; RPMI and DMEM media (Table S2)) was “remained active” and the “Antibiofilm activity against 24 h preformed biofilms” value [5] was “essentially no antibiofilm activity”. For the same compound, the “Effect on biofilms with increase in peptide concentration” value ([6]; 12.5% MHB (Figure S1)) was “dose-dependent antibiofilm effect is clear” and the “Effect on biofilms with increase in peptide concentration” value ([6]; 100% MHB (Figure S1)) was “subtle effect”.
With KRWWQWWK-NH2 [W542] the “Activity (MIC), S. aureus” value ([3]; USA300) was 8 µM, the “Activity (MIC), E. coli” value ([2]; E423–17) was 4 µM and the “Activity (MIC), P. aeruginosa” value [1] was 4 to 8 µM. For the same compound, the “Activity (MIC), A. baumannii” value [7] was 32 µM.
With Triton X-100 the Membrane depolarization [8] was “strong membrane depolarization”.
With CN[C@H](CC(C)C)C(=O)N[C@H]1C(=O)N[C@@H](CC(N)=O)C(=O)N[C@H]2C(=O)N[C@H]3C(=O)N[C@H](C(=O)N[C@H](C(=O)O)c4cc(O)cc(O)c4-c4cc3ccc4O)[C@H](O)c3ccc(c(Cl)c3)Oc3cc2cc(c3O[C@@H]2O[C@H](CO)[C@@H](O)[C@H](O)[C@H]2O[C@H]2C[C@](C)(N)[C@H](O)[C@H](C)O2)Oc2ccc(cc2Cl)[C@H]1O [Vancomycin] the MIC [3, 12] was 0.5 µM (≈ 0.725 µg/mL), the MIC [3, 13] was 0.5 µM (≈ 0.725 µg/mL) and the MIC [3, 14] was 0.5 µM (≈ 0.725 µg/mL). For the same compound, the MIC [3, 15] was 0.5 to 1 µM (≈ 0.725 to 1.45 µg/mL) and the “Change in MIC with the dilution of MHB” value [4] was “essentially no changes in antibacterial activity”.
CNC(C)C1CCC(N)C(OC2C(N)CC(N)C(OC3OCC(C)(O)C(NC)C3O)C2O)O1 (centres unmarked) [Gentamicin] showed an MIC [3, 12] of 1 to 2 µM (≈ 0.478 to 0.955 µg/mL), an MIC [3, 13] of 0.5 µM (≈ 0.239 µg/mL) and an MIC [3, 14] of 0.5 to 1 µM (≈ 0.239 to 0.478 µg/mL). For the same compound, the MIC [3, 15] was 1 µM (≈ 0.478 µg/mL) and the “Membrane permeation (PI fluorescence)” value [9] was “did not permeate the E. coli membrane”.
For “RIKDFLRNLV-NH2 (C-terminus assumed) [RIK-10]”, the “Activity (MIC), screen” value ([3]; 12.5% MHB (Figure 3)) was “became active”, the “Antimicrobial activity (MIC) in cell culturing media” value ([3]; RPMI and DMEM media (Table S2)) was “poor activity” and the “Activity (MIC), screen” value ([2]; E423–17) was 16 µM. The “Antimicrobial activity (MIC) in DMEM” value ([2]; E423–17) was 8 µM and the “Antimicrobial activity in RPMI” value ([2]; RPMI (Table S2)) was “poor activity”.
For CCOc1ccc2ccccc2c1C(=O)N[C@@H]1C(=O)N2[C@@H]1SC(C)(C)[C@@H]2C(=O)O [Nafcillin], the MIC [3, 14] was 16 µM (≈ 6.63 µg/mL), the MIC [3, 15] was 32 µM (≈ 13.3 µg/mL) and the “Fold increase of MIC after multiple passages” value [10] was 32 fold. The “Change in MIC with the dilution of MHB” value [4] was “small changes in MIC values”.
With NCC[C@H](O)C(=O)N[C@@H]1C[C@H](N)[C@@H](O[C@H]2O[C@H](CN)[C@@H](O)[C@H](O)[C@H]2O)[C@H](O)[C@H]1O[C@H]1O[C@H](CO)[C@@H](O)[C@H](N)[C@H]1O [Amikacin] the MIC [3, 14] was 32 µM (≈ 18.7 µg/mL), the MIC [3, 15] was 32 µM (≈ 18.7 µg/mL) and the “Change in MIC with the dilution of MHB” value [4] was “small changes in MIC values”.
With CCCCCCCCCC(=O)N[C@@H](Cc1c[nH]c2ccccc12)C(=O)N[C@H](CC(N)=O)C(=O)N[C@@H](CC(=O)O)C(=O)N[C@@H]1C(=O)NCC(=O)N[C@@H](CCCN)C(=O)N[C@@H](CC(=O)O)C(=O)N[C@H](C)C(=O)N[C@@H](CC(=O)O)C(=O)NCC(=O)N[C@H](CO)C(=O)N[C@@H]([C@H](C)CC(=O)O)C(=O)N[C@@H](CC(=O)c2ccccc2N)C(=O)O[C@@H]1C [Daptomycin] the “Antimicrobial activity (MIC)” value ([3]; USA300) was 1 µM, the “Antimicrobial activity (MIC)” value ([3]; USA300, pH 6.3) was 1 µM and the “Antimicrobial activity (MIC)” value ([3]; USA300, pH 7.2) was 1 µM.
With RRWWRWWL-NH2 [W544] the “Activity (MIC), S. aureus” value ([3]; USA300) was 4 µM, the “Activity (MIC), E. coli” value ([2]; E423–17) was 4 µM and the “Activity (MIC), P. aeruginosa” value [1] was 4 µM. The “Toxicity to HaCaT cells (viability)” value [11] was “more toxic than other peptides”.
With KRIWQRWK-NH2 [W540] the “Activity (MIC), P. aeruginosa” value [1] was >32 µM and the “Toxicity to HaCaT cells (viability)” value [11] was “more toxic than other peptides”.
In the case of RRWWRWWR-NH2 [W543], the “Antimicrobial activity (MIC)” value ([3]; USA300) is reported as 8 µM, the “Antimicrobial activity (MIC)” value ([3]; USA300, pH 7.2) is reported as 8 µM and the “Activity (MIC), E. coli” value ([2]; E423–17) is reported as 8 µM. For the same compound, the “Activity (MIC), P. aeruginosa” value [1] was 8 µM and the “Toxicity to HaCaT cells (viability)” value [11] was “least toxic”.
In the case of colistin, the “Membrane permeation (PI fluorescence)” value [9] is reported as “powerful membrane permeator”.
For NC[C@H]1O[C@H](O[C@H]2[C@H](O)[C@@H](O[C@H]3O[C@H](CO)[C@@H](O)[C@H](N)[C@H]3O)[C@H](N)C[C@@H]2N)[C@H](N)C[C@@H]1O [Tobramycin], the MIC [3, 15] was 4 µM (≈ 1.87 µg/mL) and the “Change in MIC with the dilution of MHB” value [4] was “essentially no changes in antibacterial activity”.

From article PMC12744307 (ACS infectious diseases, 2023)
